Data taken from PMC10441415 (bioRxiv, 2023).
Several values for one entry are separate records, joined by “and”; a condition that tells them apart may be missing. Identical values can stand only once.

Key:
Mtb H37Rv [1] = system: Mtb H37Rv; parameters: species or system Mycobacterium tuberculosis; conditions: in vivo
Mtb H37Rv [2] = system: Mtb H37Rv; parameters: species or system Mycobacterium tuberculosis; conditions: in vivo; remark: listed apart in the source
[3] = system: lung inflammation of Mtb-infected mice; parameters: species or system BALB/c mice; conditions: mouse, in vivo
[4] = system: lung inflammation of Mtb-infected mice; parameters: species or system BALB/c mice; conditions: mouse, in vivo; remark: listed apart in the source
[5] = system: Nos2, Ifn-γ, Tnf-α, Cd38, Egr2; parameters: species or system BALB/c mice; conditions: mouse, in vivo
[6] = Single-dose plasma pharmacokinetics, intraperitoneal; type: in vivo, BALB/c mice; conditions: single IP dose, sampling up to 24 hours
Summary of the method: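 Female BALB/c mice, 9–11 weeks old, each received one intraperitoneal dose (5 or 10 mg/kg) of the test compound, a tin metalloporphyrin HO-1 inhibitor, in sodium phosphate buffer (pH 7.4 – 7.8). Blood was drawn from three mice per time point at 0.25, 0.5, 1, 2, 4, 8 and 24 h. Plasma was assayed by LC-MS/MS. t1/2, tmax, Cmax, AUClast and AUCInf came from noncompartmental analysis.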

[7] = mouse, in vivo, ip
[8] = system: human peripheral blood mononuclear cells; conditions: cited from earlier work
[9] = system: naive CD4+ and CD8+ T cells; conditions: via interactions with CD14+ monocytes in vitro; cited from earlier work
Mtb = conditions: C57BL/6 mice, chronic phase of infection; cited from earlier work
Mtb-infected U937 cells = conditions: cited from earlier work
[10] = chronic treatment, wild-type mice; cited from earlier work

| Compound | Additive effect on lung CFU when co-administered with SPaO (Mtb H37Rv [1]) | Enhancement of the bactericidal activity of RHZ (Mtb H37Rv [1]) | Mean lung log10 CFU count (±SD) at W2 (Mtb H37Rv [1]) [log10 CFU] | Mean lung log10 CFU count (±SD) at W4 (Mtb H37Rv [1]) [log10 CFU] | Mean lung log10 CFU count (±SD) at W6 (Mtb H37Rv [1]) [log10 CFU] | Reduction of mean lung bacillary burden relative to vehicle control (Mtb H37Rv [1]) [log10 CFU] | Lung bacillary burdens relative to the SPaO regimen (Mtb H37Rv [2]) | Microbiological relapse rates (Mtb H37Rv [2]) | Gross or histological lung pathology [3] | Lung/body weight ratio versus SPaO control regimen [4] | Cd38 expression in lung compared to any other treatment group [5] | Tnf-α expression in lung relative to vehicle [5] | Last time point with detectable blood concentrations [6] [h] | Tolerability [7] | Expression of pro-inflammatory cytokines [8] | Activation, proliferation, and maturation of naive CD4+ and CD8+ T cells [9] | Reduction of mean lung bacterial burden relative to vehicle control (Mtb H37Rv [1]) | Lung bacillary burden (Mtb) | Secretion of proinflammatory cytokines, including TNF-α (Mtb-infected U937 cells) | Tubulointerstitial inflammation and fibrosis [10] |
| --- | --- | --- | --- | --- | --- | --- | --- | --- | --- | --- | --- | --- | --- | --- | --- | --- | --- | --- | --- | --- |
| CCC1=C(C)c2cc3[n-]c(cc4[n-]c(cc5nc(cc1n2)C(C)=C5CC)c(C)c4CCC(=O)O)c(CCC(=O)O)c3C.[Cl-].[Cl-].[Sn+4] [SnMP, stannsoporfin] | neither SnPP nor SnMP adjunctive therapy showed an additive effect | did not significantly enhance | 5.73 ± 0.22 | 5.36 ± 0.31 | 5.98 ± 0.06 | 0.67 | did not significantly alter | did not reduce microbiological relapse rates | did not significantly alter | did not differ statistically | significantly higher expression | reduced expression | 8 | well tolerated | induces the expression of pro-inflammatory cytokines | induce the activation, proliferation, and maturation | – | – | – | – |
| C=Cc1c2[n-]c(c1C)/C=c1\[n-]/c(c(C)c1C=C)=C\c1[n-]c(c(CCC(=O)O)c1C)C=c1[n-]/c(c(C)c1CCC(=O)O)=C\2.[Sn+4] [SnPP, tin-protoporphyrin IX] | neither SnPP nor SnMP adjunctive therapy showed an additive effect | did not significantly enhance | 5.52 ± 0.29 | 5.30 ± 0.30 | 5.30 ± 0.19 | 0.88 | – | – | – | – | – | – | 8 | – | – | – | 1.2 log10 CFU and 1.1 log10 CFU | reduced the lung bacillary burden alone | reduced the secretion of proinflammatory cytokines | can induce tubulointerstitial inflammation and fibrosis |
